In the RNAGym collection of RNA variant scans (doi:10.1126/science.aae0568):
Variants at the floor of the assay were thinned out.

B1: tRNA (parent)
chain: GUUCCGUUGGCGUAAUGGUAACGCGUCUCCCUCCUAAGGAGAAGACUGCGGGUUCGAGUCCCGUACGGAACG

Variants of: B1
Assay: yeast fitness relative to wild type (ratio to wild type); higher = fitter; tRNA-Arg(CCU), competitive growth, 37 C, YPD
In short: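 Variants of the tRNA-Arg(CCU) gene, chemically synthesised with a 3% per-site mutation rate at 69 sites, were placed at the native genomic locus in Saccharomyces cerevisiae. The pooled strains were competed in YPD at 37°C for 24 hours in six parallel replicates. Gene amplicons from the start population and from each end population were read by 100-nucleotide paired-end sequencing. Darwinian fitness relative to wild type came from changes in genotype frequencies; genotypes needed ≥ 100 starting reads, and estimates < 0.5 were set to 0.5.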

Variant | yeast fitness
GUUCCGUUGGCGUAAUGGUACGGCGUCUCCCUCCUAAGGAGCAGACAGCGGGUUCGAGUCCCGUACGGAACG [A21C C22G A42C U47A] | ≤ 0.5
GUUCCGUUGGCGUAAUGGUACCGCGUAUCCCUCCUAAGGAGAAGACUGCCGGUUCGAGUCCCGUACGGAACG [A21C C27A G50C] | ≤ 0.5
GUUCCGUUGGCGUAAUGGUACCGCGUCUCACUCCUAAGGAGAGGACUGCGGGUUCGAGUCUCGUACGGAACG [A21C C30A A43G C61U] | ≤ 0.5
GUUCCGUUGGCGUAAUGGUACCGUGUCUCCCACCUAAGGAGAAGACUGCGGGUUCGAGUCUCGUACGGAACG [A21C C24U U32A C61U] | ≤ 0.5
GUUCCGUUGGCGUAAUGGUACCGUCGCUCCCUCCUAAGGAGAAGACUGCGGGUUCGAGACCCGUACGGACCG [A21C C24U G25C U26G U59A A70C] | ≤ 0.5
GUUCCGUUGGCGUAAUGGUACCGCGUCUCCCUCCUAAGGAGAAGACUGCGGGUUCGUGUCCCGUACGGAACG [A21C A57U] | 0.752
GUUCCGUUGGCGUAAUGGUACCGCGUUUCCCUCCUAAGGAGAAGACUGCGGGUUGGAGUCCCGUACGGAACG [A21C C27U C55G] | 0.617
GUUCCGUUGGCGUAAUGGUACCGCGUUUCCCUCCUAAGGAGAAGACUCCGGGUUCGAGUCCCGUACGGAACG [A21C C27U G48C] | 0.547
GUUCCGUUGGCGUAAUGGUACCGUGUCUCCCUCCUACGAAGAAGACUGGGGGUUCGAGUCCCGUACGGAACG [A21C C24U A37C G39A C49G] | ≤ 0.5
GUUCCGUUGGCGUAAUGGUACCGCGUCUCCCUCCUAAGGAGAAGACUGCGGGUUCGGGUCCCGUACAGAACG [A21C A57G G67A] | ≤ 0.5
GUUCCGUUGGCGUAAUGGUACCGCGUCUCACUCCUAAGGAGAAGACUGCGGGUUCGAGUCCCGUACGGAACG [A21C C30A] | 0.802
GUUCCGUUGGCGUAAUGGUACCGCGUCUACCUCCUAAGGAGAAGACUGCGGCUUCGAGUCCCGUACGGAACG [A21C C29A G52C] | 0.566
GUUCCGUUGGCGUAAUGGUACCGCGUCUCGCUCCUAAGGAGAAGACUGCGGGUUGGAGUCCCGUACGGAGCG [A21C C30G C55G A70G] | 0.532
GUUCCGUUGGCGUAAUGGUACAGCGCCUCCCUCCUAAGGAGAAGACUGCGGGUUCGAGUCCCGUACGGAACG [A21C C22A U26C] | ≤ 0.5
GUUCCGUUGGCGUAAUGGUACCGCGUAUCCCUCCUAAGGAGAAGACUGGGGGUUCGAGUCCCGUACGGCACG [A21C C27A C49G A69C] | ≤ 0.5
GUUCCGUUGGCGUAAUGGUACCGCGUCUCCCUCCUAAGGAGAAGUCAGCGGGAUCGAGUCCCGUACGGAACG [A21C A45U U47A U53A] | ≤ 0.5
GUUCCGUUGGCGUAAUGGUACUGCGUCUCCUUUCUAAGGAGAAGACUGCGGGUUCGAGUCCCGUACAGAACG [A21C C22U C31U C33U G67A] | ≤ 0.5
GUUCCGUUGGCGUAAUGGUACCGCGUCUCCCUCCUAAGGAGAAGACUGCGGGUUCGUGUUCUGUAUGGAACG [A21C A57U C60U C62U C66U] | 0.612
GUUCCGUUGGCGUAAUGGUACCGCGUCUCCCUCCUAAGGAGAAGACUGCGGGUUCGCGUCCAGUACGGAACG [A21C A57C C62A] | ≤ 0.5

Variant | yeast fitness
GUUCCGUUGGCGUAAUGGUACCGGGUCUCCCUCCUAAGGAGAAGACUGCGGGUUCGAGUCCCGUCCCGAACG [A21C C24G A65C G67C] | 0.718
GUUCCGUUGGCGUAAUGGUACCGCGUUUCCCUCUUAAGGAGAAGACUGCCGCUUCGAGUCUCGUACGGAACG [A21C C27U C34U G50C G52C C61U] | ≤ 0.5
GUUCCGUUGGCGUAAUGGUACCGCGUCUCCCUCCUAAGGAGAAGACUGCGGGUUCGAGUCCCGUACGGAGCG [A21C A70G] | 0.861
GUUCCGUUGGCGUAAUGGUACCGCGUCUCCCUCCUAAGGAGAAGACUGCGGGUUCGAGUCCCGUACGGAUCG [A21C A70U] | 0.894
GUUCCGUUGGCGUAAUGGUACCGCGUGUCCCUCCUAAGGAGAAGAAUGCGGGUUGGAGUCCCGUACGGAACG [A21C C27G C46A C55G] | ≤ 0.5
GUUCCGUUGGCGUAAUGGUACCGCGUCUACCUCCUAAGGAGAAGACUGCGGAUUCGAGUCUCGUACGGAACG [A21C C29A G52A C61U] | ≤ 0.5
GUUCCGUUGGCGUAAUGGUACCGAGUCUCCCUCCUAAGAAGAAGACUGCGGGUUCCAGUCCCGUACGGUACG [A21C C24A G39A G56C A69U] | ≤ 0.5
GUUCCGUUGGCGUAAUGGUACCGCGUAUCCCUCCUAGGGAGAAGCCUGCGGGUUCGAGUCCCGUACGGAACG [A21C C27A A37G A45C] | 0.529
GUUCCGUUGGCGUAAUGGUACCGGCUCUCCCUCCUAAGGAGAAAACUGCGGGUUGAAGUCCCGUACGGAACG [A21C C24G G25C G44A C55G G56A] | ≤ 0.5
GUUCCGUUGGCGUAAUGGUACAGCGUCUCUCUCCUAAGGAGAAGACUCCGGGUUCGAGUCCCGUACGGAACG [A21C C22A C30U G48C] | ≤ 0.5
GUUCCGUUGGCGUAAUGGUACCGAGUCUCCAUCCUAAGGAGAAGACAGCGGGUUCGAGUCCCGUACGGAACG [A21C C24A C31A U47A] | ≤ 0.5
GUUCCGUUGGCGUAAUGGUACCGAGUCUCCCUCCUAAGGAGAAGACUGCGGGUACGAGUCCCGUACGGACCG [A21C C24A U54A A70C] | ≤ 0.5
GUUCCGUUGGCGUAAUGGUACCGUGUCUCCCUCCUCAGGAGAAGACUGCGGGUUCGAGUCCCGUACGGAACG [A21C C24U A36C] | 0.592
GUUCCGUUGGCGUAAUGGUACCGUGUCUCCCUCCUCAGGAGAAGACUGCGGGUUCGUGUCCCGUACGGAACG [A21C C24U A36C A57U] | ≤ 0.5
GUUCCGUUGGCGUAAUGGUACCGCGUCUUCGUCCUAAGGAGAUGACUGCGGGUUCGAGUCCCGUCCGGAACG [A21C C29U C31G A43U A65C] | ≤ 0.5
GUUCCGUUGGCGUAAUGGUACCGCGUCUCCCUCCUAAGGAGAAGACUGCGGGUUCGGGUCCCGUACGGGACG [A21C A57G A69G] | ≤ 0.5
GUUCCGUUGGCGUAAUGGUACCGUGUCUCCCACCUAAGGAGAAGACUGCGGGUUCGAGUCCCGUCCGGAACG [A21C C24U U32A A65C] | ≤ 0.5
GUUCCGUUGGCGUAAUGGUACCGCGUCUCGCUCCUAAGGAGAAGGCUGCGGGUUCGAGUCCCGUAAGGAACG [A21C C30G A45G C66A] | ≤ 0.5
